# Assay results gathered from unrelated publications.
# Each line is one published result; the experiments were not run side by side.
# ALK: ALK tyrosine kinase receptor (ALK, Homo sapiens, UniProt Q9UM73)
# ALK L1196M: ALK tyrosine kinase receptor (ALK, Homo sapiens, UniProt Q9UM73, L1196M)
Structure (SMILES),target,test,conditions,measurement,value
C#Cc1cnc(Nc2ccnc(CO)c2)nc1Nc1ccccc1S(C)(=O)=NC#N (stereo not shown),ALK,"enzyme activity, inhibitor, radiometric",1 µM,remaining activity,27.6%
COc1ccc2[nH]c3c4[nH]c5ccc(OC)cc5c4c4c(c3c2c1)C(=O)NC4=O,ALK,binding,1 µM,remaining binding,55%
C#Cc1cnc(Nc2ccc(CO)cc2)nc1Nc1ccccc1C(=O)NC,ALK,"enzyme activity, inhibitor, radiometric",1 µM,remaining activity,2.4%
C1=C/COCc2cc(ccc2OCCN2CCCC2)Nc2nccc(n2)-c2cccc(c2)COC/1,ALK,binding,0.1 µM,remaining binding,73%
CO[C@@H]1[C@H](N(C)C(=O)c2ccccc2)C[C@H]2O[C@]1(C)n1c3ccccc3c3c4c(c5c6ccccc6n2c5c31)C(=O)NC4,ALK L1196M,"enzyme activity, inhibitor",1 µM,inhibition,42%
CS(=O)(=NC#N)c1ccccc1Nc1nc(Nc2ccnc(CO)c2)ncc1Cl (stereo not shown),ALK,"enzyme activity, inhibitor, radiometric",1 µM,remaining activity,36.7%
C[C@H]1CC[C@H](n2c3cnccc3c3cnc(Nc4ccc5c(n4)CCN(C(=O)CO)C5)nc32)CC1,ALK,binding,1 µM,remaining binding,84%
CCCCC(=O)Nc1ccc(-c2ccc3ncn(CCC)c(=O)c3c2)cn1,ALK L1196M,"binding, competition with immobilised ligand",0.5 µM,remaining binding,100%
C=CC(=O)N1CCC([C@@H]2CCNc3c(C(N)=O)c(-c4ccc(Oc5ccccc5)cc4)nn32)CC1,ALK,cell-free assay,1 µM,inhibition,5%
CN1CCN(C(=O)c2ccc(NC(=O)Nc3ccc(N(C)c4ccnc(Nc5ccc(CS(C)(=O)=O)cc5)n4)cc3)cc2)CC1,"ALK tyrosine kinase receptor (ALK, Homo sapiens, UniProt Q9UM73, C1156Y)",binding,1 µM,remaining binding,64%
CNC(=O)c1ccccc1Nc1nc(Nc2ccc(CO)nc2)ncc1Cl,ALK,"enzyme activity, inhibitor, radiometric",1 µM,remaining activity,2.92%
CC#CC(=O)N1CCC[C@H]1c1nc(-c2ccc(C(=O)Nc3ccccn3)cc2)c2c(N)nccn12,ALK L1196M,"enzyme activity, inhibitor",1 µM,inhibition,11%
Cc1ccc(NC(=O)c2ccnc(C(F)(F)F)c2)cc1-c1cc(OCCO)nc(N2CCOCC2)c1,ALK,binding,1 µM,remaining binding,89%
